Experimental data of several laboratories.
Each line is one published result; the experiments were not run side by side.
Target: Cyclin-G-associated kinase (GAK, Homo sapiens, UniProt O14976)
Residues used in one study (O14976 1-1311): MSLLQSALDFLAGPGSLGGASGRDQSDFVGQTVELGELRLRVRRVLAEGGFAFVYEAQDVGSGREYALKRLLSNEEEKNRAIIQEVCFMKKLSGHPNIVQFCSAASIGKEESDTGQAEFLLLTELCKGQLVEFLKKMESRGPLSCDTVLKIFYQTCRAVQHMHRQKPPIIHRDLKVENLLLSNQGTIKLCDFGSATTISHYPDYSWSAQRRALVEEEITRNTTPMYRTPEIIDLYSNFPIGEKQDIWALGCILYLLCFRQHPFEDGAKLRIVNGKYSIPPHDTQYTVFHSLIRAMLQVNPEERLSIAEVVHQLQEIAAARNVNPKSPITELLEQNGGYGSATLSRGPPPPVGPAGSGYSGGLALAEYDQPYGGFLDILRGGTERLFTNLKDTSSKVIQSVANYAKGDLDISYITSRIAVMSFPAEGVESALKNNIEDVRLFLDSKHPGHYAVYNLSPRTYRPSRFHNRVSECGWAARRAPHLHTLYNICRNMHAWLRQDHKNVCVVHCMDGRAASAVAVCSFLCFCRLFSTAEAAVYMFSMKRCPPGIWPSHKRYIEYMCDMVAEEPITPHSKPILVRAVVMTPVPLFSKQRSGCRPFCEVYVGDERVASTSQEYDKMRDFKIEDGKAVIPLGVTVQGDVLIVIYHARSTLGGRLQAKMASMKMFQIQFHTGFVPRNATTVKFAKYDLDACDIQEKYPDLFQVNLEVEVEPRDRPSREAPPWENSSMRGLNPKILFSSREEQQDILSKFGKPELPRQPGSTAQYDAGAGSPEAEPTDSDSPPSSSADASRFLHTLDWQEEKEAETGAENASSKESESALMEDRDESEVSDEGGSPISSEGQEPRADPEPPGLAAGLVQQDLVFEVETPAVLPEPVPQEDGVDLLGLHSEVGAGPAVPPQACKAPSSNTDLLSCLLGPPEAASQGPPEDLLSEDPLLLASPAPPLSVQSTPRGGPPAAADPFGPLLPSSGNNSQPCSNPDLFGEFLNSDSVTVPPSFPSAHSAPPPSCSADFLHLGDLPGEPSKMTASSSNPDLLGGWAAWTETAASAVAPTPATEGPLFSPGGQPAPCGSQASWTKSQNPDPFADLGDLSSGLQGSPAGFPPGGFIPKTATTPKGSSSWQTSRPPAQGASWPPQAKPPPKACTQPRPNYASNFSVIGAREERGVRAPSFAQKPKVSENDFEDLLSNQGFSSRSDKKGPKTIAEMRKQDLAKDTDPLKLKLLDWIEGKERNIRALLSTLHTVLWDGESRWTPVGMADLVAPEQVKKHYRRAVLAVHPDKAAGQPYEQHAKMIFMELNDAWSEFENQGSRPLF

Compound	read-out	technique	concentration	remaining binding
O=C(NCCCN1CCOCC1)c1ccc(Nc2ncc(Cl)c(-c3ccc(Cl)s3)n2)cc1	binding	competition with immobilised ligand	1 µM	15%
C[C@@H]1CN(c2cc(-c3nn(C)c4ccc(OC5(C)CC5)cc34)ncn2)C[C@H](C)O1	cell-free assay	competition with immobilised ligand	1 µM	86%
O=C(c1ccc(Nc2nccc(-c3cc4ccccc4s3)n2)cc1)N1CCC(N2CCCC2)CC1	binding	competition with immobilised ligand	1 µM	34%
Cn1nc(C(F)(F)F)cc1-c1cnc(N2CCc3cc(S(=O)(=O)Nc4c(F)cc(Cl)cc4F)cc(N4CCCC4=O)c32)nc1	cell-free assay	competition with immobilised ligand	1 µM	94%
c1cncc(-c2cccc(Nc3nccc(NC4CCCCC4)n3)c2)c1	binding	competition with immobilised ligand	10 µM	42%
COc1cnc(Nc2cccc(S(N)(=O)=O)c2)nc1N1CCN(c2ccccc2)CC1	binding	competition with immobilised ligand	1 µM	85%
O=C(O)c1cc(-c2ccc(C3CCNCC3)cc2)c2ccc(-c3ccc(C(F)(F)F)cc3)cc2c1	cell-free assay	competition with immobilised ligand	1 µM	100%
O=C(c1ccc(Nc2ncc(Cl)c(-c3cc4ccccc4s3)n2)cc1)N1CCC(N2CCCC2)CC1	binding	competition with immobilised ligand	1 µM	48%
CC1CCCN1c1nccc(-c2cnn3ncccc23)n1 (stereo not shown)	binding		1 µM	94%
CCN1CCN(Cc2ccc(C(=O)Nc3ccc(C)c(Oc4ccc5c(c4)CC(=O)N5)c3)cc2C(F)(F)F)CC1	binding	competition with immobilised ligand	1 µM	100%
C[C@H]1CCN(c2nccc(-c3cnn4ncccc34)n2)C1	binding		1 µM	28%
CC(=O)N1CCC(c2ccc(C(=O)NC3=NCCN3)cc2C(F)(F)F)CC1	cell-free assay	competition with immobilised ligand	1 µM	97%
F[C@@H]1CCN(c2nccc(-c3cnn4ncccc34)n2)C1	binding		1 µM	85%
Cc1cc(C)c(-n2ccn3nc(-c4cccnc4)cc23)cc1NC(=O)c1cc(C#N)cc(S(F)(F)(F)(F)F)c1	cell-free assay	competition with immobilised ligand	0.1 µM	83.3%
Cc1cnn2ncc(-c3ccnc(N(C)C)n3)c2c1	binding		1 µM	52%
CNC(=O)[C@@H]1CC[C@@H](n2c(-c3ccc4cnccc4c3)nc3ccc(C(=O)NCc4cccc(C(N)=O)c4)cc32)C1	binding	competition with immobilised ligand	1 µM	100%
CN(C)c1nccc(-c2cnc3ncccn23)n1	binding		1 µM	72%
O=C(NCC1CCOCC1)c1n[nH]cc1NC(=O)c1c(F)cccc1F	binding	competition with immobilised ligand	1 µM	88%
N[C@H]1CCN(c2nccc(-c3cnn4ncccc34)n2)C1	binding		1 µM	80%
C=CC(=O)N1CCC(C(=O)NCC(=O)N2CCN(c3nc(-c4cnc(N)nc4C(F)F)nc(N4CCOCC4)n3)CC2)CC1	binding	competition with immobilised ligand	1 µM	100%
CN(C)c1nccc(-c2cnn3ncccc23)n1	binding		1 µM	82%
O=C(NC[C@@H]1[C@H]2CN(C(=O)OCc3cc(C(F)(F)F)cc(C(F)(F)F)c3)C[C@@H]12)c1ccc2[nH]nnc2c1	cell-free assay	competition with immobilised ligand	1 µM	91%
